Laboratory results from ChEMBL document CHEMBL1165926, “Synthesis and characterization of potent inhibitors of Trypanosoma cruzi dihydrofolate reductase” (Bioorg Med Chem, 2010).

Experiments:
[1] = target: T1, Bifunctional dihydrofolate reductase-thymidylate synthase (Trypanosoma cruzi, UniProt Q27793); assay: Inhibition of Trypanosoma cruzi DHFR by Lineweaver-Burke plot
Method in brief: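 Recombinant bifunctional T. cruzi DHFR-TS; 50 mM Tris-HCl pH 7.0 with DHF, 100 µM NADPH and 0.5–1.0 µg enzyme; initial velocity followed at 340 nm for 30 s at 22.6 °C. Velocities taken at five DHF concentrations for each of three inhibitor concentrations; Ki read from Lineweaver–Burk plots.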

Dihydrofolate reductase = target: T2, Dihydrofolate reductase (Homo sapiens, UniProt P00374); assay: Inhibition of human DHFR by spectrophotometric assay
T2 sequence (P00374 whole entry): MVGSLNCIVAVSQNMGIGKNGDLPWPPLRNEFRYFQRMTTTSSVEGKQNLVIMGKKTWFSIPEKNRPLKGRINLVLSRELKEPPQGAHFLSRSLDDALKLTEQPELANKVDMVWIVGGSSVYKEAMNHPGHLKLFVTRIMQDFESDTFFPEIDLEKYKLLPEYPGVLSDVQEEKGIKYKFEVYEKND

[2] = target: T1, Bifunctional dihydrofolate reductase-thymidylate synthase; assay: Inhibition of Trypanosoma cruzi DHFR by spectrophotometric assay
Method in brief: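 Recombinant bifunctional T. cruzi DHFR-TS in 50 mM Tris-HCl pH 7.0 with DHF, 100 µM NADPH and 0.5–1.0 µg enzyme; velocity from absorbance at 340 nm over 30 s at 22.6 °C. IC50 from velocities at several inhibitor concentrations for each of three DHF concentrations, then averaged; Ki calculated from IC50. Triplicates, repeated on different days.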

T1 sequence (Q27793 whole entry): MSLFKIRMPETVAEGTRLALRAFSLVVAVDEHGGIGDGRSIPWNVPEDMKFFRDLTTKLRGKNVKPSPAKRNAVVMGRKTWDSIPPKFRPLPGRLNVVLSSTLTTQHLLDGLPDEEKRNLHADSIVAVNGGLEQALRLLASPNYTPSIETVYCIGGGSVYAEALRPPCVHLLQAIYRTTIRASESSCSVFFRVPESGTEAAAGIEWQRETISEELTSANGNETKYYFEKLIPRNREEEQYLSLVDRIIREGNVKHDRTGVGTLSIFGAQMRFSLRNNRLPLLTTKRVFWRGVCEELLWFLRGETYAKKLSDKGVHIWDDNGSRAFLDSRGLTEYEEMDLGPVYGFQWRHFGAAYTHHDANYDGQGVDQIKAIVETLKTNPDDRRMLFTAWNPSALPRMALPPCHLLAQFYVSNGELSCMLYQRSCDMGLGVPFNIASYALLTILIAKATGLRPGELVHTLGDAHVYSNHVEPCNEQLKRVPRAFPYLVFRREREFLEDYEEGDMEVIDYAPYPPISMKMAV

Structure (SMILES) | Ki [1] | IC50 (Dihydrofolate reductase) | Ki (Dihydrofolate reductase) | IC50 [2] | Ki [2]
COc1ccc(NCc2ccc3nc(N)nc(N)c3c2)cc1OC | 4.75 nM | 85.5 nM | 11.8 nM | 27.1 nM | 1.6 nM
CCCN(Cc1ccc2nc(N)nc(N)c2c1)c1ccc(OC)c(OCCCCC(=O)OC)c1 |  | 1340 nM | 188 nM | 422 nM | 24.9 nM
COc1ccc(NCc2ccc3nc(N)nc(N)c3c2)cc1OCCCC(=O)O |  | 357 nM | 49.8 nM | 61 nM | 3.6 nM
COC(=O)CCCCOc1cc(NCc2ccc3nc(N)nc(N)c3c2)ccc1OC |  | 93.5 nM | 13 nM | 27 nM | 1.6 nM
COC(=O)c1ccc(COc2cc(NCc3ccc4nc(N)nc(N)c4c3)ccc2OC)cc1 |  | 175 nM | 24.5 nM | 57.5 nM | 3.3 nM
CCOC(=O)CCCOc1cc(NCc2ccc3nc(N)nc(N)c3c2)ccc1OC | 5.68 nM | 68.3 nM | 9.6 nM | 23.8 nM | 1.3 nM
COc1cc(NCc2ccc3nc(N)nc(N)c3c2C)cc(OC)c1OC [TRIMETREXATE] |  |  |  | 20.2 nM | 6.6 nM
